≈ marks a conversion by molar mass, not a printed value. Bounds are passed on as bounds.

Results on three compounds are retold here after ChEMBL document CHEMBL1134691, “3-Phenyl-5-acyloxymethyl-2H,5H-furan-2-ones: synthesis and biological activity of a novel group of potential antifungal drugs” (2001).

Assay [1] deals with Lichtheimia corymbifera. Description: In vitro inhibition of Absidia corymbifera 272 growth for 24 hours. It counts as functional. An outline of the steps: (§1)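 Filamentous isolates tested by microdilution per NCCLS M27-A in RPMI 1640 plus L-glutamine, buffered with 0.165 M MOPS to pH 7.0. Final inoculum 5 × 10^3 cfu/mL. Compounds in DMSO (final ≤2%), 2-fold series over 1000–0.24 µmol/L. Plates held at 35 °C and read visually after 24 and 48 h. MIC taken as 80% inhibition of control growth; determined twice in duplicate.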

Assay [2] concerns Lichtheimia corymbifera. Description: In vitro inhibition of Absidia corymbifera 272 growth for 48 hours. It counts as functional. The method in brief:
as §1

Assay [3] relates to Pichia kudriavzevii. Description: Inhibition of Candida krusei ATCC 6258 growth for 24 hours in vitro. The format is functional. The method in brief: (§2)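 NCCLS M27-A broth microdilution in RPMI 1640 with L-glutamine and 0.165 M MOPS, pH 7.0. Isolates kept on Sabouraud dextrose agar. Inoculum 5 × 10^3 cfu/mL final. Compounds were diluted in DMSO (≤2% final) and tested in 2-fold dilutions of 1000–0.24 µmol/L. Incubation at 35 °C, OD540 read at 24 and 48 h. MIC = 80% growth inhibition versus control; assays run twice in duplicate.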

Assay [4] has as its system Pichia kudriavzevii. Description: Inhibition of Candida krusei ATCC 6258 growth for 48 hours in vitro. It counts as functional. An outline of the steps:
as §2

Assay [5] relates to Pichia kudriavzevii. Description: Inhibition of Candida krusei E28 growth for 24 hours in vitro. It counts as functional. An outline of the steps:
as §2

The test system of assay [6] is Pichia kudriavzevii. Description: Inhibition of Candida krusei E28 growth for 48 hours in vitro. The format is functional. The method in brief:
as §2

The subject of assay [7] is Aspergillus fumigatus. Description: Inhibition of Aspergillus fumigatus 231 growth for 48 hours in vitro. The format is functional. An outline of the steps:
as §1

Assay [8] concerns Clavispora lusitaniae. Description: Inhibition of Candida lusitaniae 2446/I growth for 24 hours in vitro. It counts as functional. The method in brief:
as §2

For assay [9], the system named is Clavispora lusitaniae. Description: Inhibition of Candida lusitaniae 2446/I growth for 48 hours in vitro. The format is functional. The method in brief:
as §2

Assay [10] deals with Candida parapsilosis. Description: Inhibition of Candida parapsilosis ATCC 22019 growth for 24 hours in vitro. It counts as functional. An outline of the steps: as §2
The test system of assay [11] is Candida parapsilosis. Description: Inhibition of Candida parapsilosis ATCC 22019 growth for 48 hours in vitro. It counts as functional. An outline of the steps:
as §2

Assay [12] relates to Candida albicans. Description: Inhibition of Candida albicans ATCC 44859 growth for 24 hours in vitro. It counts as functional. The method in brief: as §2
Assay [13] deals with Candida albicans. Description: Inhibition of Candida albicans ATCC 44859 growth for 48 hours in vitro. The format is functional. The method in brief: as §2
In assay [14] the test system is Candida albicans. Description: Inhibition of Candida albicans ATCC 90028 for 24 hours in vitro. It counts as functional. The method in brief: as §2
The test system of assay [15] is Candida albicans. Description: Inhibition of Candida albicans ATCC 90028 for 48 hours in vitro. It counts as functional. An outline of the steps:
as §2

Assay [16] deals with Nakaseomyces glabratus. Description: Inhibition of Candida glabrata 20/I growth for 24 hours in vitro. It counts as functional. The method in brief:
as §2

Assay [17] relates to Nakaseomyces glabratus. Description: Inhibition of Candida glabrata 20/I growth for 48 hours in vitro. It counts as functional. The method in brief:
as §2

The test system of assay [18] is Candida tropicalis. Description: Inhibition of Candida tropicalis 156 growth for 24 hours in vitro. The format is functional. An outline of the steps: as §2
The test system of assay [19] is Trichosporon beigelii. Description: Inhibition of Trichosporon beigelli 1188 for 24 hours in vitro. It counts as functional. The method in brief:
(§3)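 Microdilution following NCCLS M27-A. Medium: RPMI 1640 with L-glutamine, 0.165 M MOPS, pH 7.0. Final inoculum 5 × 10^3 cfu/mL. Compounds dissolved in DMSO, final ≤2%, serially halved from 1000 to 0.24 µmol/L. Incubated at 35 °C and read at 24 and 48 h. MIC defined as 80% inhibition of control growth; run twice in duplicate.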

Assay [20] concerns Trichosporon beigelii. Description: Inhibition of Trichosporon beigelli 1188 for 48 hours in vitro. It counts as functional. The method in brief: as §3
Assay [21] in a line: Inhibition of Trichophyton mentagrophytes 445 growth for 72 hours in vitro. It counts as functional, Arthroderma benhamiae. The method in brief:
(§4)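 Dermatophyte grown in MOPS-buffered (0.165 M, pH 7.0) RPMI 1640 containing L-glutamine, in an M27-A microdilution format. Inoculum 5 × 10^3 cfu/mL final. Compounds from DMSO stocks (≤2% final), 2-fold dilutions 1000–0.24 µmol/L. Incubated at 35 °C, growth judged visually at 72 and 120 h. MIC endpoint is 80% inhibition relative to control; measured twice in duplicate.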

Assay [22] is described as follows: Inhibition of Trichophyton mentagrophytes 445 growth for 120 hours in vitro. The format is functional, Arthroderma benhamiae. An outline of the steps: as §4
Assay [23] relates to Aspergillus fumigatus. Description: Inhibition of Aspergillus fumigatus 231 growth for 24 hours in vitro. It counts as functional. An outline of the steps:
as §1

The subject of assay [24] is Candida tropicalis. Description: Inhibition of Candida tropicalis 156 growth for 48 hours in vitro. The format is functional. An outline of the steps: as §2
[25] abbreviates: Lichtheimia corymbifera, 24 h, read-out: MIC.
Where [26] appears, read: Lichtheimia corymbifera, 48 h, read-out: MIC.
[27] abbreviates: Pichia kudriavzevii, ATCC 6258, 24 h, read-out: MIC.
Setting [28] is: Pichia kudriavzevii, ATCC 6258, 48 h, read-out: MIC.
Setting [29] is: Pichia kudriavzevii, 24 h, read-out: MIC.
[30] abbreviates: Pichia kudriavzevii, 48 h, read-out: MIC.
Setting [31] is: Aspergillus fumigatus, 48 h, read-out: MIC.
The mark [32] stands for this setting: Clavispora lusitaniae, 24 h, read-out: MIC.
Setting [33] is: Clavispora lusitaniae, 48 h, read-out: MIC.
Where [34] appears, read: Lodderomyces parapsilosis, ATCC 22019, 24 h, read-out: MIC.
Where [35] appears, read: Lodderomyces parapsilosis, ATCC 22019, 48 h, read-out: MIC.
[36] abbreviates: Candida albicans, ATCC 44859, 24 h, read-out: MIC.
The mark [37] stands for this setting: Candida albicans, ATCC 44859, 48 h, read-out: MIC.
[38] abbreviates: Candida albicans, ATCC 90028, 24 h, read-out: MIC.
Where [39] appears, read: Candida albicans, ATCC 90028, 48 h, read-out: MIC.
[40] abbreviates: Nakaseomyces glabratus, 24 h, read-out: MIC.
Setting [41] is: Nakaseomyces glabratus, 48 h, read-out: MIC.
[42] abbreviates: Candida tropicalis, 24 h, read-out: MIC.
Where [43] appears, read: Trichosporon beigelii, 24 h, read-out: MIC.
Where [44] appears, read: Trichosporon beigelii, 48 h, read-out: MIC.
Where [45] appears, read: Trichophyton benhamiae, 72 h, read-out: MIC.
Where [46] appears, read: Trichophyton benhamiae, 120 h, read-out: MIC.
[47] abbreviates: Aspergillus fumigatus, 24 h, read-out: MIC.
[48] abbreviates: Candida tropicalis, 48 h, read-out: MIC.

With `CC(C)(C)C(=O)OCC1C=C(c2ccc(Cl)c(Cl)c2)C(=O)O1` (stereo in doubt; 2c), the MIC in the assay with Lichtheimia corymbifera [1] came out at 7.81 uM l-1; against Lichtheimia corymbifera [2], 15.63 uM l-1; in the assay on Pichia kudriavzevii [3], 7.81 uM l-1; against Pichia kudriavzevii [4], 31.25 uM l-1; with Pichia kudriavzevii [5], 3.91 uM l-1; against Pichia kudriavzevii [6], 7.81 uM l-1. The MIC against Aspergillus fumigatus [7] was 3.91 uM l-1; in the assay with Clavispora lusitaniae [8], 1.95 uM l-1; with Clavispora lusitaniae [9] it was 3.91 uM l-1; with Candida parapsilosis [10] it was 3.91 uM l-1; against Candida parapsilosis [11], 3.91 uM l-1; with Candida albicans [12], 0.49 µM (≈ 0.168 µg/mL). The MIC worked out at 1.95 uM l-1 against Candida albicans [13]; 1.95 uM l-1 against Candida albicans [14]; 1.95 µM (≈ 0.669 µg/mL) in the assay on Candida albicans [15]; 0.49 µM (≈ 0.168 µg/mL) with Nakaseomyces glabratus [16]; 0.98 uM l-1 in the assay on Nakaseomyces glabratus [17]; 3.91 uM l-1 with Candida tropicalis [18]. The MIC stood at 1.95 uM l-1 in the assay with Trichosporon beigelii [19]; 7.81 uM l-1 against Trichosporon beigelii [20]; 0.24 uM l-1 in assay [21]; 0.49 uM l-1 in assay [22]; 1.95 uM l-1 in the assay on Aspergillus fumigatus [23]; 7.81 uM l-1 against Candida tropicalis [24].

As to `O=C1OC(COC(=O)c2ccc(Cl)cc2)C=C1c1ccc(Cl)c(Cl)c1` (configuration not stated), the MIC in the assay on Lichtheimia corymbifera [1] (setting [25]) worked out at 15.6 µM (≈ 6.22 µg/mL); with Lichtheimia corymbifera [2] (setting [26]), 31.2 µM (≈ 12.4 µg/mL); in the assay with Pichia kudriavzevii [3] (setting [27]), 3.91 µM (≈ 1.55 µg/mL); in the assay on Pichia kudriavzevii [4] (setting [28]) it was 7.81 µM (≈ 3.11 µg/mL); in the assay with Pichia kudriavzevii [5] (setting [29]), 3.91 µM (≈ 1.55 µg/mL); in the assay with Pichia kudriavzevii [6] (setting [30]), 7.81 µM (≈ 3.11 µg/mL). Further, the MIC in the assay with Aspergillus fumigatus [7] (setting [31]) was determined as 3.91 µM (≈ 1.55 µg/mL); in the assay with Clavispora lusitaniae [8] (setting [32]) it was 1.95 µM (≈ 0.775 µg/mL); in the assay on Clavispora lusitaniae [9] (setting [33]) it was 3.91 µM (≈ 1.55 µg/mL); with Candida parapsilosis [10] (setting [34]), 1.95 µM (≈ 0.775 µg/mL); in the assay with Candida parapsilosis [11] (setting [35]) it was 3.91 µM (≈ 1.55 µg/mL); with Candida albicans [12] (setting [36]), 0.12 µM (≈ 0.0477 µg/mL). The MIC in the assay with Candida albicans [13] (setting [37]) came to 1.95 µM (≈ 0.775 µg/mL); in the assay with Candida albicans [14] (setting [38]), 1.95 µM (≈ 0.775 µg/mL); with Candida albicans [15] (setting [39]) it was 3.91 µM (≈ 1.55 µg/mL); in the assay on Nakaseomyces glabratus [16] (setting [40]), 0.98 µM (≈ 0.39 µg/mL); in the assay on Nakaseomyces glabratus [17] (setting [41]), 0.98 µM (≈ 0.39 µg/mL); in the assay on Candida tropicalis [18] (setting [42]), 1.95 µM (≈ 0.775 µg/mL). The MIC in the assay on Trichosporon beigelii [19] (setting [43]) turned out to be 1.95 µM (≈ 0.775 µg/mL); in the assay with Trichosporon beigelii [20] (setting [44]), 7.81 µM (≈ 3.11 µg/mL); in [21] (setting [45]) it was 0.98 µM (≈ 0.39 µg/mL); in [22] (setting [46]), 0.98 µM (≈ 0.39 µg/mL); in the assay on Aspergillus fumigatus [23] (setting [47]), 0.98 µM (≈ 0.39 µg/mL); in the assay with Candida tropicalis [24] (setting [48]) it was 3.91 µM (≈ 1.55 µg/mL).

In the case of `CC(C)(C)C(=O)OCC1C=C(c2cccc(Cl)c2)C(=O)O1` (configuration not stated), the MIC in the assay with Lichtheimia corymbifera [1] (setting [25]) was determined as 7.81 µM (≈ 2.41 µg/mL); with Lichtheimia corymbifera [2] (setting [26]), 15.6 µM (≈ 4.83 µg/mL); in the assay on Pichia kudriavzevii [3] (setting [27]), 7.81 µM (≈ 2.41 µg/mL); with Pichia kudriavzevii [4] (setting [28]), 7.81 µM (≈ 2.41 µg/mL); in the assay with Pichia kudriavzevii [5] (setting [29]), 7.81 µM (≈ 2.41 µg/mL); with Pichia kudriavzevii [6] (setting [30]) it was 15.6 µM (≈ 4.83 µg/mL). The MIC in the assay on Aspergillus fumigatus [7] (setting [31]) was 3.91 µM (≈ 1.21 µg/mL); in the assay with Clavispora lusitaniae [8] (setting [32]) it was 3.91 µM (≈ 1.21 µg/mL); in the assay with Clavispora lusitaniae [9] (setting [33]), 7.81 µM (≈ 2.41 µg/mL); with Candida parapsilosis [10] (setting [34]), 7.81 µM (≈ 2.41 µg/mL); in the assay on Candida parapsilosis [11] (setting [35]), 15.6 µM (≈ 4.83 µg/mL); with Candida albicans [12] (setting [36]), less than 0.98 µM. Further, the MIC with Candida albicans [13] (setting [37]) is 3.91 µM (≈ 1.21 µg/mL); with Candida albicans [14] (setting [38]) it was 3.91 µM (≈ 1.21 µg/mL); in the assay with Candida albicans [15] (setting [39]), 7.81 µM (≈ 2.41 µg/mL); in the assay on Nakaseomyces glabratus [16] (setting [40]), less than 0.98 µM; in the assay with Nakaseomyces glabratus [17] (setting [41]), less than 0.98 µM; in the assay with Candida tropicalis [18] (setting [42]), 7.81 µM (≈ 2.41 µg/mL). Further, the MIC in the assay with Trichosporon beigelii [19] (setting [43]) is 3.91 µM (≈ 1.21 µg/mL); in the assay with Trichosporon beigelii [20] (setting [44]), 15.6 µM (≈ 4.83 µg/mL); in assay [21] (setting [45]) it was 1.95 µM (≈ 0.602 µg/mL); in assay [22] (setting [46]), 1.95 µM (≈ 0.602 µg/mL); with Aspergillus fumigatus [23] (setting [47]), less than 0.98 µM; in the assay on Candida tropicalis [24] (setting [48]) it was 15.6 µM (≈ 4.83 µg/mL).
